Data as given in ChEMBL document CHEMBL3872205, “Design, synthesis and evaluation of novel potent angiotensin II receptor 1 antagonists” (Eur J Med Chem, 2016).
pIC50, pKi: −log10 of the molar value. Active and inactive are the calls of the source. The calls are words filed in the database; no cut-off is given here.

Tests used:
[1] = Displacement of 125I-Ang2 from AT1 receptor in SPF Sprague-Dawley rat vascular smooth muscle cell membranes after 150 mins by gamma counting method
Method in brief: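 Primary aortic VSMCs from SPF Sprague-Dawley rats, obtained by explant culture in DMEM/10% FBS and identified by SM α-actin staining; passages 3–6. Whole cells (10^6/well) incubated with 125I-Ang II (diluted to 0.2 nM) and compound at final 10^-12–10^-6 M, 4 °C for 150 min. Washed, lysed in 0.1 M NaOH, γ-counted. IC50 from nonlinear fit of competition curves.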

Rattus norvegicus [2] = assay: Antihypertensive activity in spontaneous hypertensive rat model assessed as reduction in mean blood pressure at 15 mg/kg, po measured up to 24 hrs; type: functional, organism-based
Method in brief: (§1)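 Male SHRs (250 ± 20 g) were randomized, 6 per group. Compound was suspended in 0.5% sodium carboxymethyl cellulose and given orally; vehicle-only negative control. Mean blood pressure was calculated as (SBP − DBP)/3 + DBP from systolic and diastolic readings over the time course. Data are mean ± SD, with p < 0.05 taken as significant.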

Rattus norvegicus [3] = assay: Antihypertensive activity in spontaneous hypertensive rat model assessed as reduction in mean blood pressure at 15 mg/kg, po after 12 hrs; type: functional, organism-based; method in brief: as §1
Rattus norvegicus [4] = assay: Antihypertensive activity in spontaneous hypertensive rat model assessed as reduction in mean blood pressure at 15 mg/kg, po after 3 hrs; type: functional; method in brief: as §1

Row | SMILES | pIC50 [1] | pKi [1] | Activity (Rattus norvegicus [2]) | Activity (Rattus norvegicus [3]) | Activity (Rattus norvegicus [4]) [mmHg]
1 | CCCCCCC1=NC2(CCCC2)C(=O)N1Cc1ccc2c(ccn2-c2ccccc2-c2nnn[nH]2)c1 | 8.21 | 8.33 |  |  | 
2 | CCCC1=NC2(CCCC2)C(=O)N1Cc1cccc2c1ccn2-c1ccccc1-c1nnn[nH]1 | 8.11 | 8.25 | Active |  | 
3 | CCCC1=NC2(CCCC2)C(=O)N1Cc1ccc2c(ccn2-c2ccccc2-c2nnn[nH]2)c1 | 8.15 | 8.29 | Active |  | 
4 | CCCCCC1=NC2(CCCC2)C(=O)N1Cc1cccc2c1ccn2-c1ccccc1-c1nnn[nH]1 | 8.21 | 8.33 | Active |  | 

Stronger by pIC50 [1], values ahead:

Row | pIC50 [1] | SMILES | pKi [1] | Activity (Rattus norvegicus [2]) | Activity (Rattus norvegicus [3]) | Activity (Rattus norvegicus [4]) [mmHg]
5 | 8.84 | CCCCC1=NC2(CCCC2)C(=O)N1Cc1ccc(-c2ccccc2-c2nnn[nH]2)cc1 [IRBESARTAN] | 8.98 | Active |  | 
6 | 8.27 | CCCCCC1=NC2(CCCC2)C(=O)N1Cc1ccc2c(ccn2-c2ccccc2-c2nnn[nH]2)c1 | 8.47 | Active |  | 
7 | 8.52 | CCCCC1=NC2(CCCC2)C(=O)N1Cc1cccc2c1ccn2-c1ccccc1-c1nnn[nH]1 | 8.66 |  | Active | 40.57
